The source of these data is ChEMBL document CHEMBL3600344, “Novel thiourea-based sirtuin inhibitory warheads” (Bioorg Med Chem Lett, 2015).

Series [1] is described as follows: Antioxidant activity assessed as inhibition of superoxide radical anion generation at 200 uM after 5 mins in presence of NBT and NADH relative to control. Type of series: physicochemical.
For series [2], the target named is T1, NAD-dependent protein deacetylase sirtuin-1 (Homo sapiens, UniProt Q96EB6).
T1 sequence (Q96EB6 whole entry): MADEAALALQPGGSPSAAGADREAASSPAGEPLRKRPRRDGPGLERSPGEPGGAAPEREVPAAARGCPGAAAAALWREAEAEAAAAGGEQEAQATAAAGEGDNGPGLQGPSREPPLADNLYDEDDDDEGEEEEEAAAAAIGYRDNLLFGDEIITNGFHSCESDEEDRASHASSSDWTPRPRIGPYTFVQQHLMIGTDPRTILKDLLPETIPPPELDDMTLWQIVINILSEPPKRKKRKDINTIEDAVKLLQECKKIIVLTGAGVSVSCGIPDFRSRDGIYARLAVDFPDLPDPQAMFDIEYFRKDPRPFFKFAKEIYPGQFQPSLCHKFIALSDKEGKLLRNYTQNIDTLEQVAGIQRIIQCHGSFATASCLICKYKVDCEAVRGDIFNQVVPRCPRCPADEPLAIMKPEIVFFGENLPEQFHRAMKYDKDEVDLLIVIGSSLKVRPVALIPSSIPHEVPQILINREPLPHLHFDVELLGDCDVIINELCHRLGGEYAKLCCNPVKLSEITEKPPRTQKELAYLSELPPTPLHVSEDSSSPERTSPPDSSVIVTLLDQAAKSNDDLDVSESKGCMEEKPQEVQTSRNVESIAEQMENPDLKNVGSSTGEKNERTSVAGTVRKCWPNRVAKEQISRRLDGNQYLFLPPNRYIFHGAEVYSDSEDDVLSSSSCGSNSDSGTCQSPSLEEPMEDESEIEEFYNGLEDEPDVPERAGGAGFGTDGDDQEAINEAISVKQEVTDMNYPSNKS
In words: Inhibition of human His6 or GST-tagged SIRT1 using H2N-HK-(Nepsilon-acetyl-lysine)-LM-COOH as substrate after 10 mins by HPLC analysis.

For series [3], the target named is T2, NAD-dependent protein deacetylase sirtuin-2 (Homo sapiens, UniProt Q8IXJ6).
T2 sequence (Q8IXJ6 whole entry): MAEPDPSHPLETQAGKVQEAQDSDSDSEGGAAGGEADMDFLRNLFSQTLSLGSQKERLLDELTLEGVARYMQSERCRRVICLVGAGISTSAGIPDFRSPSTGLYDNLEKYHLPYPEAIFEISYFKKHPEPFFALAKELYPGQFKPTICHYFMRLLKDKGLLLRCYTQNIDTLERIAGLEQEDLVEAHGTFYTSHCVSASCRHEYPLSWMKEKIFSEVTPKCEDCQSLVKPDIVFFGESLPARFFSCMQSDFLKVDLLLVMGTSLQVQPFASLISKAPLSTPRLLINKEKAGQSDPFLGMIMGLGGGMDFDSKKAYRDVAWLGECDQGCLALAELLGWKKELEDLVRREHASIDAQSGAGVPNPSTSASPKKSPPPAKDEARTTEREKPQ
The experiment in a line: Inhibition of human His6-tagged SIRT2 using H2N-HK-(Nepsilon-acetyl-lysine)-LM-COOH as substrate after 10 mins by HPLC analysis.

The target of series [4] is T3, NAD-dependent protein deacetylase sirtuin-3, mitochondrial (Homo sapiens, UniProt Q9NTG7).
T3 sequence (Q9NTG7 whole entry): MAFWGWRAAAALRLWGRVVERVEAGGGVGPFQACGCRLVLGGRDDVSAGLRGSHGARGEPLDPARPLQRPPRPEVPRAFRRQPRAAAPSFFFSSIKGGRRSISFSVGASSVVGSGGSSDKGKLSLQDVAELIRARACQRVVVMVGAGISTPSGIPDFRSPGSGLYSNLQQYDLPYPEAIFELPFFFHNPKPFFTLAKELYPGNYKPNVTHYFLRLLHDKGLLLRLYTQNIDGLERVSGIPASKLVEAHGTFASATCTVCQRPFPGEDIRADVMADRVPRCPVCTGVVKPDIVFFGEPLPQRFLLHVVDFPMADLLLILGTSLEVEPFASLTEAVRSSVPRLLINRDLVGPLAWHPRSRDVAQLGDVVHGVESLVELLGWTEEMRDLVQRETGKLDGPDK
In words: Inhibition of human His6-tagged SIRT3 using H2N-HK-(Nepsilon-acetyl-lysine)-LM-COOH as substrate after 8 mins by HPLC analysis.

Series [5] is described as follows: Stability of the compound assessed as Streptomyces griseus pronase-mediated degradation by measuring compound remaining at 160 uM after 60 mins by HPLC analysis. Type of series: ADME. To be noted: read-out: Stability. The essentials: (§1)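 Compound incubated with pronase (broad-specificity protease mixture), percent compound remaining followed over time up to 60 min; a control peptide incubated under the same condition.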

In series [6] the target is NAD-dependent protein deacylase sirtuin-5, mitochondrial (Homo sapiens, UniProt Q9NXA8). The experiment in a line: Inhibition of human SIRT5 using CH3CONH-AR-(Nepsilon-succinyl-lysine)-ST-CONH2 as substrate after 5 mins by HPLC analysis.
For series [7], the target named is NAD-dependent protein deacylase sirtuin-6 (Homo sapiens, UniProt Q8N6T7). In words: Inhibition of human SIRT6 using H2N-EALPK-(Nepsilon-myristoyl-lysine)-TGGPQ-CONH2 as substrate after 12 mins by HPLC analysis.
Series [8] in a line: Stability of the compound assessed as Streptomyces griseus pronase-mediated degradation at 160 uM measured within 3 mins by HPLC analysis. Type of series: ADME. The note with it: 0.05 h. The essentials:
as §1

Peptide text beside a SMILES is read from it.

Chain of NAD-dependent protein deacylase sirtuin-5, mitochondrial (Q9NXA8 whole entry): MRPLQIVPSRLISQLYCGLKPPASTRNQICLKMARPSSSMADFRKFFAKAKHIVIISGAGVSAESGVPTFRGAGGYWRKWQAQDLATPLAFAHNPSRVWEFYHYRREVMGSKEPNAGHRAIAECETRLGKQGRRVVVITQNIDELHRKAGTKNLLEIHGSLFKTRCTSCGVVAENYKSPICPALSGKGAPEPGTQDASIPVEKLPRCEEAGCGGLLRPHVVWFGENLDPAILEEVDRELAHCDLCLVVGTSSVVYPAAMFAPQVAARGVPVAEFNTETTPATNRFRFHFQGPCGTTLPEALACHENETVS
Chain of NAD-dependent protein deacylase sirtuin-6 (Q8N6T7 whole entry): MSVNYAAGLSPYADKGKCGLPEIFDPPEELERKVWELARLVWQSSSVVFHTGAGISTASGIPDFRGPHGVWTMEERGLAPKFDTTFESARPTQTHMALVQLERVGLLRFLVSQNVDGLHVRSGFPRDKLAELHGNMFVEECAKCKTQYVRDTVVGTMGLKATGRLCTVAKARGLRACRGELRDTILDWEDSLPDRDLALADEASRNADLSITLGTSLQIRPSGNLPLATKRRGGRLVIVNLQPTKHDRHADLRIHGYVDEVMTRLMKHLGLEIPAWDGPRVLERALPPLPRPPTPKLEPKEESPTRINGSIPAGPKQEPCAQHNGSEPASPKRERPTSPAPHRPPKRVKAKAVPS

On to `CC(=O)NCCCC[C@H](NC(=O)[C@H](CCCCNC(C)=S)NC(=O)[C@H](CCCCNC(C)=O)NC(C)=O)C(N)=O`, for which the “inhibition (INH)” value in series [1] came out at 6%.
What is called IC50 is the concentration needed to halve the response being measured. A higher IC50 goes with lower potency. For the molecule `CC(=O)NCCCC[C@H](NC(=O)[C@H](CCCCNC(N)=S)NC(=O)[C@H](CCCCNC(C)=O)NC(C)=O)C(N)=O`, the IC50 in series [2] came to 49.9 µM; in series [3], 30.4 µM; in series [4], 5.4 µM.
On to `CNC(=S)NCCCC[C@H](NC(=O)[C@H](CCCCNC(C)=O)NC(C)=O)C(=O)N[C@@H](CCCCNC(C)=O)C(N)=O`, for which the IC50 in series [2] came to 5.6 µM; in series [3], 1.65 µM; in series [4], 2.2 µM. The “inhibition (INH)” value in series [1] was found to be 50%. For the same molecule, the remaining at 1 h, 160 µM in series [5] worked out at 88%.
For `CC(=O)NCCCC[C@H](NC(=O)[C@H](CCCCNC(=S)Nc1ccccc1)NC(=O)[C@H](CCCCNC(C)=O)NC(C)=O)C(N)=O`, it took 62.9 µM to reach half-maximal inhibition in series [2] (IC50).
Take `CC(=O)NCCCC[C@H](NC(=O)[C@H](CCCCNC(=S)NCC(=O)O)NC(=O)[C@H](CCCCNC(C)=O)NC(C)=O)C(N)=O`: the IC50 in series [6] was more than 100 µM.
In the case of `CC(=O)NCCCC[C@H](NC(=O)[C@H](CCCCNC(=S)NCCC(=O)O)NC(=O)[C@H](CCCCNC(C)=O)NC(C)=O)C(N)=O`, the IC50 in series [7] was determined as 2400 µM; in series [6] it was 5 µM.
`CC(=O)NCCCC[C@H](NC(=O)[C@H](CCCCNC(=S)NCCCC(=O)O)NC(=O)[C@H](CCCCNC(C)=O)NC(C)=O)C(N)=O` came in with an IC50 in series [6] of more than 100 µM.
As for `CSCC[C@H](NC(=O)[C@H](CC(C)C)NC(=O)[C@H](CCCCNC(C)=O)NC(=O)[C@H](CCCCN)NC(=O)[C@@H](N)Cc1cnc[nH]1)C(=O)O` (H-HKK(Ac)LM-OH), the Stability result in series [8] is given as “Unstable”.
